Experiment [1] in a line: inhibitors of TNFa-induced NFkB p65 translocation, primary screen, imaging, HUVEC, MLSMR starter and 10KST1 sets (AID 438).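 For inhibition: signal is the nuclear over cytoplasmic p65 intensity ratio per well.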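 Note: compound added about 3h40 before a 20 min TNFalpha stimulation.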 The note with it: HUVEC TNFa-induced p65 nuclear translocation; cell count: measured here: nuclei count (cytotoxicity indicator), at 2.08 µM; inhibition: at 2 µM, stronger effect = higher value, 0% TNFa-plus-vehicle, 100% no-TNFa wells.
Experiment [2] in a line: inhibitors of mutant huntingtin aggregation, primary screen, imaging, exon1htt(103Q)mCFP cells, high-content imaging (AID 483;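 active = visual image review flags a hit and inhibition of aggregation exceeds 20%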;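 note: compound exposure lasted 3 days before fixation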;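 for nuclei count: percent of the per-plate median nuclei count of sample wells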). The note with it: exon1htt(103Q)mCFP cell line, aggregate imaging, at 2 µM; inhibition of aggregation: stronger effect = higher value; nuclei count: measured here: cell count, toxicity.
A short description of experiment [3]: inhibitors of E-selectin induction by TNFa, primary screen, imaging, HUVEC, immunofluorescence, MLSMR starter and 10KST1 sets (AID 487;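 active = visually confirmed hit in the image check and inhibition above 20%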;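 for inhibition: signal is fraction of cell area covered by stained E-selectin grains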;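 for nuclei count: 100% = median nuclei count of all wells on the same plate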). The following applies: HUVEC TNFalpha-induced E-selectin immunofluorescence imaging, at 2 µM; inhibition: stronger effect = higher value; nuclei count: measured here: cell number, toxicity.
The target in experiment [4] is Voltage-gated potassium channel subunit beta-2 (Rattus norvegicus) (UniProt P62483). In words: KvBeta enzyme negative modulators, primary screen, biochemical, NADPH fluorescence (AID 622;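 active = fluorescence slope higher than the sample average by over 3 SD, cut at about -0.22 in these data, passing the limit was not always enough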;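 note: slope of raw intensity against log time taken from 70 to 1610 s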). The note with it: recombinant KvBeta, 4-cyanobenzaldehyde reduction, at 10 µM, stronger effect = higher value.
The target is the same in experiment [5]. In words: KvBeta positive modulators, primary screen, biochemical, NADPH fluorescence (AID 623;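 active = NADPH fluorescence slope more negative than the mean of all samples by about 3 SD, 99.7% confidence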;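 note: fluorescence intensity change per second fitted from 20 to 320 s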). The note with it: Recombinant KvBeta, NADPH fluorescence decrease slope, 10 min; at 10 µM; stronger effect = lower value.
Experiment [6] addresses Alpha-2C adrenergic receptor (Homo sapiens) (UniProt P18825). In words: modulators of alpha2C/GIRK thallium flux, primary screen, cell-based, HEK293 alpha2C/GIRK1/2 (AID 624;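 active = fluorescence slope after compound addition differing from the mean of all screened samples at 99.7% confidence, in either direction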;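 note: slope of fluorescence ratio to pre-addition baseline per second over 15 to 24 s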). The following applies: thallium flux BTC fluorescence, at 10 µM, actives lie on both sides.
Experiment [7] can be described thus: inhibitors of larval lipid processing in zebrafish, primary screen, whole organism, PED6 fluorescence, gall bladder and intestine (AID 686;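 active = a full or partial loss of lipid-probe fluorescence in the fish gall bladder, intestine or both, judged by eye; inactive = no fluorescence loss, or compound toxic to the fish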;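 note: larvae 5 to 7 days old with five fish per well; signal comes from phospholipase A2 cleavage of quenched PED6 carried via bile; overnight exposure to compound and PED6 before scoring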). The following applies: Zebrafish larvae PED6 lipid processing, fluorescence scoring; screened at 20 µM (by protocol). Summed up: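 Also added: quenched phospholipase substrate PED6, 100 nM final, ingested by larvae; System: zebrafish larvae, 5-7 d; Quantity: 5 larvae per well; Compound: 20 µM single dose; Schedule: overnight compound and PED6 incubation; Read-out: visual per-well fluorescence inhibition score; Measured by: By-eye fluorescence microscopy; Medium: E3.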

Experiment [8] can be described thus: inhibitors of Sendai virus-induced IRF3 signaling, primary screen, TLR/RLR signaling modifier project, cell-based, Sendai virus stimulus, luciferase, 10K MLSCN set (AID 602276;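 active = inhibition at or above 50% at 10 µM; inactive = inhibition below 50%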;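 note: firefly luciferase from ISG56 promoter only with Renilla not read in this screen; 0% = Sendai virus plus DMSO and 100% = medium plus DMSO without virus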). The following applies: HEK293 RL24 IRF3 luciferase reporter, at 10 µM, stronger effect = higher value. On the technique in general: In a reporter assay the amount or activity of a reporter protein is the signal.

Experiment [9] in a line: inhibitors of poly I:C-induced TLR3 signaling, primary screen, cell-based, poly I:C stimulus, luciferase, 10K MLSCN set (AID 602277;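 active = inhibition of the reporter signal at or above 50%; inactive = inhibition below 50%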). The following applies: HEK293-TLR3 RL24 IRF3 luciferase reporter, at 10 µM, stronger effect = higher value.
In experiment [10] the target is Muscarinic acetylcholine receptor M4 (Homo sapiens) (UniProt P08173). In words: compounds altering M4/GIRK thallium flux, either direction, primary screen, M4 allosteric agonist project, cell-based, HEK293 M4/GIRK, BTC-AM (AID 625;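 active = fluorescence slope after compound addition differing from the mean of all tested samples at 99.7% confidence, mostly higher but some lower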;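 note: thallium influx through GIRK channels coupled to M4 in HEK293 cells with BTC-AM dye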). The note with it: at 10 µM, actives lie on both sides. The essentials:
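assay system = HEK293 cells with M4 receptor and GIRK channels | medium = pH 7.3 thallium assay buffer | doses = 10 µM final, single point | timing = cells overnight at 37 °C, BTC-AM loading 1 h, reads 2 min total | signal = BTC-AM fluorescence, 1 Hz kinetic reads | read-out = post-addition slope, 15–24 s, of baseline-normalized fluorescence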

Activity calls are given as the source filed them.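 Rule for the calls, unless noted: active = inhibition above 20% together with a positive visual image hit; inconclusive = visual image hit but inhibition not above 20%; inactive = no visual image hit.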

The term inhibition denotes the relative decrease from the control value, in per cent.

Voltage-gated potassium channel subunit beta-2 (Rattus norvegicus), sequence (P62483 whole entry, looked up): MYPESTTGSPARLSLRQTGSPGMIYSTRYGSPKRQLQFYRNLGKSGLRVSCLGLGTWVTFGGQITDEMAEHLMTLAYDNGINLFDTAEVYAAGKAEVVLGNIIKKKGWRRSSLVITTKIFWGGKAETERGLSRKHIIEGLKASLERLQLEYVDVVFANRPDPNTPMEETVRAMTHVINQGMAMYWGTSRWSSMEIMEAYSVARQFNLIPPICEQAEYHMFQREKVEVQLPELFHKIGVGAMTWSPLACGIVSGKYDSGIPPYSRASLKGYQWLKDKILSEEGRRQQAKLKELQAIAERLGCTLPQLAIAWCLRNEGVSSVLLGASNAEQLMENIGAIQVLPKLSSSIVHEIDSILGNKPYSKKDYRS
Muscarinic acetylcholine receptor M4 (Homo sapiens), sequence (P08173 whole entry, looked up): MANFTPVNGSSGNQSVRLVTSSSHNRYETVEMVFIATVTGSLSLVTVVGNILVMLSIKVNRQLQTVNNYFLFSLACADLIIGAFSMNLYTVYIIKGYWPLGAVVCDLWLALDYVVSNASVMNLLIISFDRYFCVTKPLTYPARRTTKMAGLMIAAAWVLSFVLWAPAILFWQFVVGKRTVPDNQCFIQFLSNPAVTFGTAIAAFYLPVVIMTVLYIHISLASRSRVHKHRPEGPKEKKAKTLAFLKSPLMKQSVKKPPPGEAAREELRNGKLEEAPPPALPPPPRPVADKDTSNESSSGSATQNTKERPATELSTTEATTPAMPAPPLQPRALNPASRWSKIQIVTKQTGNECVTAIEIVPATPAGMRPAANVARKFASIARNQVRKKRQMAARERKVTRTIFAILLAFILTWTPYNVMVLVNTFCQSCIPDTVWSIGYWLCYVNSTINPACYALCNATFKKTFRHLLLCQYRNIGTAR
Alpha-2C adrenergic receptor (Homo sapiens), sequence (P18825 whole entry, looked up): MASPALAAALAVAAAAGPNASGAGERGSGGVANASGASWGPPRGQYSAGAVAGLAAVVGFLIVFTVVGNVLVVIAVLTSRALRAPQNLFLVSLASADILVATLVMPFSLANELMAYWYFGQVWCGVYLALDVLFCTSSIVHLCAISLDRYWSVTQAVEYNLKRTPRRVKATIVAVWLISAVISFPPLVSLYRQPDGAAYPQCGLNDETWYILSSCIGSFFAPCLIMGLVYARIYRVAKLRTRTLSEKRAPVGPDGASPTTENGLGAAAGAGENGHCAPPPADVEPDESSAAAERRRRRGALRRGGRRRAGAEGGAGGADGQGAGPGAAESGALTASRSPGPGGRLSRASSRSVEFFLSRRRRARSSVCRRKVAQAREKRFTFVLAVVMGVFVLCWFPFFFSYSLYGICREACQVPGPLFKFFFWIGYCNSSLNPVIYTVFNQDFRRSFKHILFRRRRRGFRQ

Regarding `O=C(c1cccc2c1C(=O)N(Cc1cccnc1)C2)N1CCN(c2ccccc2)CC1`, in [1], the cell count is 941. For the same molecule, the inhibition in experiment [1] is 9.3% (inactive); in [3], -104% (inactive); in experiment [8], 13.7% (inactive); in experiment [9], 9.9% (inactive). For the same molecule, the inhibition of aggregation in [2] was -5.7% (inactive). Also, the nuclei count turned out to be 103% in experiment [2] and 135% in experiment [3]. Moreover, in experiment [4], the fluorescence slope is -0.365 (inactive). Also, the NADPH fluorescence slope in experiment [5] is -6e-05 (inactive). Further, the slope in [6] is 0.00499 (inactive). Further, in [7], the call was inactive.
As for `COCCn1c(C)cc(C(=O)COC(=O)c2ccc(N3CCCC3=O)cc2)c1C`, the cell count in experiment [1] was determined as 527. Also, the inhibition was -16.9% (inactive) in experiment [1], 26.9% (inactive) in experiment [3], 14.7% (inactive) in experiment [8] and 26.1% (inactive) in experiment [9]. Also, the inhibition of aggregation in experiment [2] was 12.8% (inactive). Also, the nuclei count in experiment [2] worked out at 97.9%; in [3], 103%. In [4], the fluorescence slope was -0.329 (inactive). Also, in experiment [5], the NADPH fluorescence slope was -7.1e-05 (inactive). Besides, the slope in experiment [6] was 0.00515 (inactive). The molecule was classed as inactive in experiment [7].
Consider `CCOC(=O)CSc1nc2sc(C)c(C)c2c(=O)[nH]1`, for which the cell count in [1] amounted to 419. Besides, the inhibition in experiment [1] was 1.6% (inactive); in experiment [3] it was -75.6% (inactive); in experiment [8], 8.58% (inactive); in experiment [9], 9.53% (inactive). In addition, the inhibition of aggregation in [2] is -20% (inactive). In addition, the nuclei count in [2] was 104%; in experiment [3], 102%. In [4], the fluorescence slope was -0.38 (inactive). For the same molecule, the NADPH fluorescence slope in experiment [5] is -5e-06 (inactive). Moreover, in experiment [6], the slope is 0.00685 (inactive). Besides, in [7], the molecule was called inactive.
Regarding `COc1ccccc1C(=O)NCC(=O)Nc1ccccc1`, in [1], the cell count was 258. In addition, the inhibition is -2.3% (inactive) in experiment [1], 59% (inactive) in experiment [3], 6.26% (inactive) in experiment [8] and 8.93% (inactive) in experiment [9]. In addition, in [2], the inhibition of aggregation was 14.2% (inactive). Also, the nuclei count turned out to be 94.4% in experiment [2] and 27.8% in [3]. Besides, the fluorescence slope in experiment [4] was -0.451 (inactive). Further, the NADPH fluorescence slope in experiment [5] is -4.6e-05 (inactive). Also, the slope in experiment [6] is 0.00528 (inactive). Moreover, the molecule was called inactive in [7].
Take `O=C(c1cnn2c(C(F)F)cc(-c3ccccc3)nc12)N1CCN2CCCC2C1` (centres undefined): the cell count in experiment [1] worked out at 223. Besides, the inhibition in [1] was -3.7% (inactive); in experiment [3], -87.1% (inactive); in experiment [8] it was 15.8% (inactive); in experiment [9], 32.7% (inactive). The inhibition of aggregation in experiment [2] is 13% (inactive). Moreover, the nuclei count in experiment [2] turned out to be 100%; in experiment [3] it was 129%. Also, in experiment [4], the fluorescence slope was -0.251 (inactive). Further, the NADPH fluorescence slope in experiment [5] was -1.6e-05 (inactive). For the same molecule, the slope in [6] was 0.00468 (inactive). For the same molecule, in experiment [7], the molecule was called inactive.
In the case of `FC(F)(F)c1ccc(Sc2nnc(-c3cccs3)n2CC2CCCO2)nc1` (centres undefined), the cell count in experiment [1] turned out to be 357. Moreover, the inhibition in experiment [1] is -21.4% (inactive); in experiment [3], -85.5% (inactive); in experiment [8] it was 13.6% (inactive); in [9] it was 6.99% (inactive). In addition, in [2], the inhibition of aggregation is -3% (inactive). The values for the nuclei count in experiment [2] and in experiment [3] were 83.2% and 104%, respectively. The fluorescence slope in experiment [4] is -0.424 (inactive). In addition, in experiment [5], the NADPH fluorescence slope is -7.7e-06 (inactive). In addition, the slope in [6] is 0.00449 (inactive). The call in [7] was inactive.
As for `Cc1onc(-c2ccccc2)c1C(=O)NCc1cccnc1`, the cell count in [1] was 272. In addition, the inhibition is -15.4% (inactive) in experiment [1], -22.8% (inactive) in [3], 6.6% (inactive) in [8] and 8.85% (inactive) in experiment [9]. The inhibition of aggregation in experiment [2] is -24.1% (inactive). Moreover, the nuclei count in [2] came out at 120%; in experiment [3], 112%. Besides, in experiment [4], the fluorescence slope was -0.385 (inactive). In addition, the NADPH fluorescence slope in [5] was -6.1e-05 (inactive). For the same molecule, in [6], the slope was 0.00521 (inactive). For the same molecule, the outcome in experiment [7] was inactive.
`CCOc1nc(NCCC2=CCCCC2)nc(N2CCOCC2)n1`: the cell count in experiment [1] came to 450. Also, the inhibition in experiment [1] was 2.7% (inactive); in experiment [3], -23.8% (inactive); in [8] it was 10.2% (inactive); in experiment [9], 5.8% (inactive). Moreover, the inhibition of aggregation in [2] is 6.3% (inactive). Besides, the nuclei count in [2] worked out at 84%; in experiment [3], 96.5%. Besides, the fluorescence slope in experiment [4] is -0.364 (inactive). Moreover, the NADPH fluorescence slope in [5] is -5.8e-05 (inactive). For the same molecule, the slope in experiment [6] is 0.00441 (inactive). Also, in experiment [7], the call was inactive.
Turning to `O=C(CSc1ccccc1C(=O)NCCCN1CCCC1=O)NCc1ccco1`, in experiment [1], the cell count is 463. Also, the inhibition is 3.8% (inactive) in experiment [1], -81.8% (inactive) in [3], 11.7% (inactive) in [8] and 12.7% (inactive) in experiment [9]. In addition, in experiment [2], the inhibition of aggregation was -6.6% (inactive). Further, the nuclei count in experiment [2] stood at 98.6%; in [3] it was 118%. For the same molecule, in experiment [4], the fluorescence slope was -0.358 (inactive). For the same molecule, the NADPH fluorescence slope in [5] was -4.3e-05 (inactive). In addition, in experiment [6], the slope was 0.00452 (inactive). In addition, the call in experiment [7] was inactive.
Consider `N#CCc1ccc(NC(=O)Nc2cccc(Cl)c2)cc1`, for which the cell count in [1] was 321. Further, the inhibition in experiment [1] is -8.6% (inactive); in experiment [3] it was -112% (inactive); in experiment [8], -26.8% (inactive); in [9], -62.7% (inactive). Further, the inhibition of aggregation in experiment [2] is -19.9% (inactive). Moreover, the nuclei count is 85.4% in experiment [2] and 137% in [3]. Also, the fluorescence slope in [4] is -0.46 (inactive). In experiment [5], the NADPH fluorescence slope was -5.6e-05 (inactive). Moreover, the slope in [6] was 0.00505 (inactive). Also, the molecule was called inactive in [7].
For `COc1ccc(N2CCN(C(=O)CSc3ncnc4c3cnn4-c3ccccc3C)CC2)cc1`, the cell count in experiment [1] came out at 543. The inhibition in [1] is 2.1% (inactive); in [3] it was -60.3% (inactive); in [8] it was 10.5% (inactive); in [9], 15.1% (inactive). The inhibition of aggregation in experiment [2] is -6.1% (inactive). The nuclei count in experiment [2] was 120%; in experiment [3], 159%. For the same molecule, the fluorescence slope is -0.506 (inactive) in [4] and 0.0046 (inactive) in experiment [10]. The NADPH fluorescence slope in [5] was -3.3e-06 (inactive).
On to `Cc1ccc(S(=O)(=O)NCCC(=O)OCn2nnc3ccccc3c2=O)cc1`, for which the cell count in experiment [1] is 603. For the same molecule, the inhibition is -0.8% (inactive) in experiment [1], -272% (inactive) in [3], 15.2% (inactive) in [8] and 28% (inactive) in [9]. Besides, in [2], the inhibition of aggregation was 5% (inactive). Further, the nuclei count is 102% in experiment [2] and 119% in experiment [3]. Moreover, the fluorescence slope in [4] was -0.454 (inactive); in [10], 0.00588 (inactive). The NADPH fluorescence slope in [5] is -4.9e-05 (inactive).
Turning to `CC(=O)Nc1ccc(OC(=O)c2cccnc2)cc1`, the cell count in [1] was found to be 367. The inhibition in experiment [1] was 0.3% (inactive); in experiment [3], -194% (inactive); in [8], -10.8% (inactive); in [9] it was -12.7% (inactive). Also, the inhibition of aggregation in experiment [2] is -13.8% (inactive). Further, the figures for the nuclei count in [2] and in [3] were 103% and 112%, respectively. The results for the fluorescence slope in experiment [4] and in experiment [10] were -0.318 (inactive) and 0.00601 (inactive), respectively. In addition, in [5], the NADPH fluorescence slope was -4.9e-05 (inactive).
Regarding `Cc1ccc(C)c(OCC(O)CN2C(C)CCCC2C)c1` (centres undefined), the cell count in experiment [1] was found to be 379. Further, the inhibition in [1] was 0% (inactive); in experiment [3], -71.2% (inactive); in experiment [8], 13.4% (inactive); in experiment [9] it was 26.5% (inactive). The inhibition of aggregation in experiment [2] was 2.7% (inactive). For the same molecule, the nuclei count in experiment [2] worked out at 93.8%; in experiment [3] it was 117%. Also, the fluorescence slope in experiment [4] was -0.526 (inactive); in experiment [10] it was 0.00528 (inactive). In addition, the NADPH fluorescence slope in [5] was 5e-05 (inactive).

The values above are taken from PubChem BioAssay.
